From ChEMBL document CHEMBL3826951, “Discovery of Benzocycloalkane Derivatives Efficiently Blocking Bacterial Virulence for the Treatment of Methicillin-Resistant S. aureus (MRSA) Infections by Targeting Diapophytoene Desaturase (CrtN)” (J Med Chem, 2016)
Active and inactive are the calls of the source. No cut-off for these calls is given here.

Experiments:
[1] = target: T1, 4,4'-diapophytoene desaturase (4,4'-diaponeurosporene-forming) (Staphylococcus aureus (strain Newman), UniProt O07855); assay: Inhibition of diapophytoene desaturase in Staphylococcus aureus Newman assessed as reduction in staphyloxanthin pigment formation after 48 hrs by spectrophotometry; design: species or system Staphylococcus aureus subsp. aureus str. Newman
T1 sequence (O07855 whole entry): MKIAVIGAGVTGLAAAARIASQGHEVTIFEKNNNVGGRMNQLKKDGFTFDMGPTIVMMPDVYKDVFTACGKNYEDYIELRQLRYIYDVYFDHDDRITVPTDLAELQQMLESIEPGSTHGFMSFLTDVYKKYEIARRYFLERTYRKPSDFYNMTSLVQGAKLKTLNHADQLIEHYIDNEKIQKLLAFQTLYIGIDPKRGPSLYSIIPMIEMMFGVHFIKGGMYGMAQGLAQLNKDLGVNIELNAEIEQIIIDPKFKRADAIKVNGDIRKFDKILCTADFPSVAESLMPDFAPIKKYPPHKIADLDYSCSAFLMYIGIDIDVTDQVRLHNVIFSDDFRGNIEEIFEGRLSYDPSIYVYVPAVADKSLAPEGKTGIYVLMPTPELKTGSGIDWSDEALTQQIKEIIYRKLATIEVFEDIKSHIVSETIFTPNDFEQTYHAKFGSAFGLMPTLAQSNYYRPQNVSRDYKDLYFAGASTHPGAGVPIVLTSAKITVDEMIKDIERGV

[2] = Aqueous solubility of the compound in water after 24 hrs by HPLC method; type: physicochemical
Procedure, shortened: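 Excess solid stirred in pure water for 24 h, then filtered. Filtrate analysed by HPLC (10 µL injection). Concentration read against a calibration curve of peak area versus concentration, built from methanol solutions at 50–800 µg/mL.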

[3] = target: T1, 4,4'-diapophytoene desaturase (4,4'-diaponeurosporene-forming); assay: Inhibition of 6x-His-tagged Staphylococcus aureus diapophytoene desaturase expressed in Escherichia coli BL21 (DE3) using diapophytoene substrate after overnight incubation
Staphylococcus aureus [4] = assay: Attenuation of Staphylococcus aureus Newman virulence in BALB/c mouse lethal infection model assessed as mouse survival administered ip every 12 hrs for 108 hrs followed by 2 x 10^7 CFU bacterial challenge after first 12 hrs of compound dosing measured 4 days post challenge; type: functional
Procedure, shortened: (§1)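 Female BALB/c mice, 6-8 weeks old, kept specific pathogen-free. Dosed ip at 50 or 200 mg/kg every 12 h for 108 h (4.5 d). Challenged 12 h after the first dose with 2 × 10^7 CFU S. aureus Newman. Mortality followed; n = 15; log-rank test.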

Staphylococcus aureus [5] = assay: Sensitization of methicillin-resistant Staphylococcus aureus USA400 MW2 to H2O2-induced killing assessed as cell survival at 1 uM pre-incubated for 24 hrs before H2O2 exposure for 30 mins by serial dilution method (reference value: 14.17%); type: functional
Staphylococcus aureus [6] = assay: Sensitization of methicillin-resistant Staphylococcus aureus Mu 50 to H2O2-induced killing assessed as cell survival at 1 uM pre-incubated for 24 hrs before H2O2 exposure for 30 mins by serial dilution method (reference value: 30.67%); type: functional; conditions: Mu50
[7] = target: T2, 4,4'-diapophytoene desaturase (4,4'-diaponeurosporene-forming) (Staphylococcus aureus (strain Newman)) (UniProt O07855); assay: Inhibition of diapophytoene desaturase in Staphylococcus aureus Newman assessed as 4,4'-diapophytoene formation by HPLC method; conditions: Staphylococcus aureus subsp. aureus str. Newman
T2 sequence (whole entry): T1 sequence (O07855 whole entry)

Staphylococcus aureus [8] = assay: Sensitization of Staphylococcus aureus Newman to human whole blood assessed as cell survival at 1 uM after 6 hrs by serial dilution method (reference value: 26.67%); type: functional
Staphylococcus aureus [9] = assay: Sensitization of methicillin-resistant Staphylococcus aureus USA300 LAC to H2O2-induced killing assessed as cell survival at 1 uM pre-incubated for 24 hrs before H2O2 exposure for 30 mins by serial dilution method (reference value: 15.83%); type: functional
Trichophyton verrucosum = assay: Antifungal activity against naftifine-sensitive Trichophyton verrucosum after 7 days by serial dilution method; type: functional
Procedure, shortened: (§2)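 Broth serial dilution in 96-well plates per NCCLS recommendations. Medium: RPMI 1640 buffered with 0.165 M MOPS. Fungi were ATCC strains or clinical isolates.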

Staphylococcus aureus [10] = assay: (§3) Attenuation of Staphylococcus aureus Newman virulence in BALB/c mouse systemic infection model assessed as decrease in bacterial survival in heart at 50 mg/kg, ip administered every 12 hrs for 108 hrs followed by bacterial challenge after first 12 hrs of compound dosing measured 5 days post infection; type: functional
Procedure, shortened: (§4)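 Abscess model in female BALB/c mice, 6-8 weeks old. Dosed ip every 12 h for 108 h; retro-orbital challenge with 1 × 10^7 CFU Newman in 100 µL at 12 h. Sacrificed day 5. Kidneys and hearts homogenised in PBS plus 0.1% Triton X-100 and plated on TSA for CFU. n = 13; two-tailed Mann-Whitney.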

Staphylococcus aureus [11] = assay: Sensitization of methicillin-resistant Staphylococcus aureus Mu 50 to human whole blood assessed as cell survival at 1 uM after 6 hrs by serial dilution method (reference value: 16.11%); type: functional; conditions: Mu50, 6 h
Staphylococcus aureus [12] = assay: (§5) Attenuation of methicillin-resistant Staphylococcus aureus USA400 MW2 virulence in BALB/c mouse systemic infection model assessed as decrease in bacterial survival in kidney at 200 mg/kg, ip administered every 12 hrs for 108 hrs followed by bacterial challenge after first 12 hrs of compound dosing measured 5 days post infection; type: functional
Procedure, shortened: (§6)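 Female BALB/c mice, 6-8 weeks old. Dosed ip every 12 h for 108 h. Challenged with 100 µL at 12 h: 1.6 × 10^8 CFU Mu50 or 4 × 10^7 CFU USA400 MW2. Sacrificed 5 days post-infection. Livers and kidneys homogenised in PBS/0.1% Triton X-100, serially plated on TSA, CFU counted; two-tailed Mann-Whitney.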

Staphylococcus aureus [13] = assay: Attenuation of Staphylococcus aureus Newman virulence in BALB/c mouse lethal infection model assessed as mouse survival administered ip every 12 hrs for 108 hrs followed by 2 x 10^7 CFU bacterial challenge after first 12 hrs of compound dosing measured 8 days post challenge; type: functional; procedure, shortened: as §1
Staphylococcus aureus [14] = assay: (§7) Attenuation of methicillin-resistant Staphylococcus aureus Mu 50 virulence in BALB/c mouse systemic infection model assessed as decrease in bacterial survival in liver at 50 mg/kg, ip administered every 12 hrs for 108 hrs followed by bacterial challenge after first 12 hrs of compound dosing measured 5 days post infection; type: functional, Mu50; procedure, shortened: as §6
Staphylococcus aureus [15] = assay: Effect on methicillin-resistant Staphylococcus aureus Mu 50 growth at 0.05 mM after overnight incubation by plate reader method; type: organism-based, Mu50; conditions: 50 µM
Procedure, shortened: (§8)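 DMSO stock (20 mM) diluted in TSB to final 0.2 or 0.05 mM, overlaid with paraffin, pre-warmed 4 h at 37 °C. Overnight cultures adjusted to OD600 ~1.0 and inoculated to final OD600 ≈ 0.05. DMSO-matched growth controls. Incubated overnight at 37 °C; OD600 read every 30 min.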

Staphylococcus aureus [16] = assay: Effect on methicillin-resistant Staphylococcus aureus USA300 LAC growth at 0.2 mM after overnight incubation by plate reader method; type: organism-based; conditions: 200 µM; procedure, shortened: as §8
Staphylococcus aureus [17] = assay: Sensitization of methicillin-resistant Staphylococcus aureus USA400 MW2 to human whole blood assessed as cell survival at 1 uM after 6 hrs by serial dilution method (reference value: 10.8%); type: functional; conditions: MW2 USA400, 6 h
Staphylococcus aureus [18] = assay: Effect on methicillin-resistant Staphylococcus aureus USA400 MW2 growth at 0.05 mM after overnight incubation by plate reader method; type: organism-based; conditions: 50 µM; procedure, shortened: as §8
Staphylococcus aureus [19] = assay: as §7, with “kidney” for “liver”; type: functional, Mu50; procedure, shortened: as §6
Staphylococcus aureus [20] = assay: Sensitization of Staphylococcus aureus Newman to H2O2-induced killing assessed as cell survival at 1 uM pre-incubated for 24 hrs before H2O2 exposure for 30 mins by serial dilution method (reference value: 30.43%); type: functional
Trichophyton rubrum = assay: Antifungal activity against naftifine-sensitive Trichophyton rubrum after 7 days by serial dilution method; type: functional; procedure, shortened: as §2
Staphylococcus aureus [21] = assay: as §7, with “USA400 MW2” for “Mu 50”, “burden” for “survival”; type: functional; procedure, shortened: as §6
Nannizzia gypsea = assay: Antifungal activity against naftifine-sensitive Microsporum gypseum after 7 days by serial dilution method; type: functional; procedure, shortened: as §2
Staphylococcus aureus [22] = assay: as §5, with “50” for “200”; type: functional; procedure, shortened: as §6
Staphylococcus aureus [23] = assay: Sensitization of methicillin-resistant Staphylococcus aureus USA300 LAC to human whole blood assessed as cell survival at 1 uM after 6 hrs by serial dilution method (reference value: 12.17%); type: functional; conditions: LAC USA300, 6 h
[24] = tested on: Trichophyton mentagrophytes; assay: Antifungal activity against naftifine-sensitive Trichophyton mentagrophytes after 7 days by serial dilution method; type: functional; procedure, shortened: as §2
Staphylococcus aureus [25] = assay: as §7, with “in kidney” for “in liver”, “at 200” for “at 50”; type: functional, Mu50; procedure, shortened: as §6
Staphylococcus aureus [26] = assay: as §3, with “kidney” for “heart”; type: functional; procedure, shortened: as §4
Staphylococcus aureus [27] = assay: Effect on Staphylococcus aureus Newman growth at 0.2 mM after overnight incubation by plate reader method; type: organism-based; conditions: 200 µM; procedure, shortened: as §8

## C(/C=C/c1ccccc1)=C\COCc1ccc2c(c1)CCCCC2
[1]
  IC50: > 20000 nM

## Cc1cccc(/C=C/CN(C)Cc2ccc3c(c2)CCCCC3)c1
[1]
  IC50: 770 nM

## COc1ccc(/C=C/CN(C)Cc2ccc3c(c2)CCCC3)cc1
[1]
  IC50: 12.2 nM

## CN(C/C=C/c1ccccc1[N+](=O)[O-])Cc1ccc2c(c1)CCCCC2
[1]
  IC50: > 5000 nM

## CC(C)N(C/C=C/c1ccccc1)Cc1ccc2c(c1)CCCCC2
[1]
  IC50: > 10000 nM

## CN(C/C=C/c1ccc(Br)cc1)Cc1ccc2c(c1)CCCCC2.Cl
[2]
  solubility at 24 h: 570 µg/mL
[1]
  IC50: 7.8 nM
[3]
  IC50: 410 nM

## CN(C/C=C/C=C/c1ccccc1)Cc1ccc2c(c1)CCCCC2
[1]
  IC50: 12.2 nM

## CN(C/C=C/c1ccc([N+](=O)[O-])cc1)Cc1ccc2c(c1)CCCCC2
[1]
  IC50: 12.4 nM

## CN(C/C=C/c1ccccc1)Cc1ccc2c(c1)CCCC2
[1]
  IC50: 603 nM

## CN(C/C=C/c1ccco1)Cc1ccc2c(c1)CCCCC2
[1]
  IC50: > 2500 nM

## COc1ccc(/C=C/CN(C)Cc2ccc3c(c2)CCCCC3)cc1.Cl
Staphylococcus aureus [4]
  Survival: 83%
Staphylococcus aureus [5]
  survival at 1 µM: 0.96%
Staphylococcus aureus [6]
  survival at 1 µM: 4.44%
[7]
  inhibition: Active
Staphylococcus aureus [8]
  survival at 1 µM: 1.83%
Staphylococcus aureus [9]
  survival at 1 µM: 0.98%
Trichophyton verrucosum
  MIC=<80: 8 µg/mL
Staphylococcus aureus [10]
  Activity: 1.62 log10CFU
[2]
  solubility at 24 h: 4240 µg/mL
Staphylococcus aureus [11]
  survival at 1 µM: 0.4%
Staphylococcus aureus [12]
  Activity: 99.5%
Staphylococcus aureus [13]
  Survival: >60%
Staphylococcus aureus [14]
  Activity: 2.44 log10CFU
Staphylococcus aureus [15]
  Activity: Non-toxic
Staphylococcus aureus [16]
  Activity: Non-toxic
Staphylococcus aureus [17]
  survival at 1 µM: 0.2%
Staphylococcus aureus [18]
  Activity: Non-toxic
Staphylococcus aureus [19]
  Activity: 0.99 log10CFU
Staphylococcus aureus [20]
  survival at 1 µM: 0.83%
Trichophyton rubrum
  MIC=<80: 8 µg/mL
Staphylococcus aureus [21]
  Activity: 3.87 log10CFU
Nannizzia gypsea
  MIC=<80: 16 µg/mL
Staphylococcus aureus [22]
  Activity: 99.5%
Staphylococcus aureus [23]
  survival at 1 µM: 0.95%
[24]
  MIC=<80: 8 µg/mL
Staphylococcus aureus [25]
  Activity: 2.27 log10CFU
Staphylococcus aureus [26]
  Activity: 1.17 log10CFU
Staphylococcus aureus [27]
  Activity: Non-toxic

## CN(C/C=C/c1ccc(C(F)(F)F)cc1)Cc1ccc2c(c1)CCCC2.Cl
[2]
  solubility at 24 h: 690 µg/mL
[1]
  IC50: 1.9 nM
[3]
  IC50: 500 nM

## C(=C\c1ccccc1)/COCc1ccc2c(c1)CCCCC2
[1]
  IC50: > 20000 nM

## CN(C/C=C/c1ccc(F)cc1)Cc1ccc2c(c1)CCCCC2
[1]
  IC50: 39.4 nM

## CN(C/C=C/c1ccccc1)Cc1cccc2c1CCCC2
[1]
  IC50: > 1000 nM

## CN(C/C=C/c1ccccc1)Cc1ccc2c(c1)CCCCC2
[1]
  IC50: 202 nM

## CN(C/C=C/c1ccc([N+](=O)[O-])cc1)Cc1ccc2c(c1)CCCC2
[1]
  IC50: 94.5 nM

## CN(C/C=C/c1ccc(C(F)(F)F)cc1)Cc1ccc2c(c1)CCCCC2
[1]
  IC50: 10 nM

## c1ccc(CCCOCc2ccc3c(c2)CCCCC3)cc1
[1]
  IC50: > 20000 nM

## Cc1ccc(/C=C/CN(C)Cc2ccc3c(c2)CCCCC3)cc1
[1]
  IC50: 31 nM
